Ten compounds from ChEMBL document CHEMBL1138789, “HCV NS5b RNA-dependent RNA polymerase inhibitors: from alpha,gamma-diketoacids to 4,5-dihydroxypyrimidine- or 3-methyl-5-hydroxypyrimidinonecarboxylic acids. Design and synthesis” (J Med Chem, 2004) can be followed below.

Experiment [1] has as its target T1, RNA-directed RNA polymerase (Hepacivirus hominis, UniProt O39930). Briefly: Inhibitory concentration required to inhibit HCV RNA dependent RNA polymerase Nonstructural protein 5B in the presence of Mn2+ is determined.
Experiment [2] deals with T1, RNA-directed RNA polymerase. Briefly: Inhibitory concentration required to inhibit HCV RNA dependent RNA polymerase Nonstructural protein 5B in the presence of Mg2+ is determined.
The species named for experiment [3] is Rattus norvegicus. Briefly: Concentration required for irreversible binding to rat liver microsomes in presence of NADPH with GSH. The experiment is classed as functional. In outline:
(§1)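 A tritium-labelled inhibitor was incubated with rat liver microsomes in the presence of NADPH for 4 h. Irreversible covalent binding was read as residual radioactivity bound to microsomal protein, expressed as pmol/mg protein.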
In general terms: Microsomes from liver hold many membrane-bound enzymes, among them those of drug oxidation.

The target in experiment [4] is Human immunodeficiency virus type 1 integrase (Human immunodeficiency virus 1, UniProt Q7ZJM1). Briefly: Inhibitory concentration required to inhibit HIV-integrase is determined.
Human immunodeficiency virus type 1 integrase, sequence (Q7ZJM1 whole entry): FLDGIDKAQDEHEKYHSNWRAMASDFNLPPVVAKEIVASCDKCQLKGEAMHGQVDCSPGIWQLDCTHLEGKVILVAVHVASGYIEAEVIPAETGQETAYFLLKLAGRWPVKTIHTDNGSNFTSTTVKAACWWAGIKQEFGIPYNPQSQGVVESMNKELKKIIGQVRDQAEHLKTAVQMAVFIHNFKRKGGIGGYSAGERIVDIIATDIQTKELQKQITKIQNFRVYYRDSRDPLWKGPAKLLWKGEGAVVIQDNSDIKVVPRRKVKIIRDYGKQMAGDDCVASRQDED
For experiment [5], the target named is Human immunodeficiency virus type 1 reverse transcriptase (Human immunodeficiency virus 1, UniProt Q72547). Briefly: Inhibitory concentration required to inhibit HIV-RT is determined.
The species named for experiment [6] is Rattus norvegicus. Briefly: Concentration required for irreversible binding to rat liver microsomes in presence of NADPH without GSH. It counts as functional. Summed up: as §1
A further experiment deals with DNA polymerase I (Escherichia coli, UniProt P00582). In words: Inhibitory concentration required to inhibit Klenow DNA-dependent DNA polymerase.
DNA polymerase I, sequence (P00582 whole entry): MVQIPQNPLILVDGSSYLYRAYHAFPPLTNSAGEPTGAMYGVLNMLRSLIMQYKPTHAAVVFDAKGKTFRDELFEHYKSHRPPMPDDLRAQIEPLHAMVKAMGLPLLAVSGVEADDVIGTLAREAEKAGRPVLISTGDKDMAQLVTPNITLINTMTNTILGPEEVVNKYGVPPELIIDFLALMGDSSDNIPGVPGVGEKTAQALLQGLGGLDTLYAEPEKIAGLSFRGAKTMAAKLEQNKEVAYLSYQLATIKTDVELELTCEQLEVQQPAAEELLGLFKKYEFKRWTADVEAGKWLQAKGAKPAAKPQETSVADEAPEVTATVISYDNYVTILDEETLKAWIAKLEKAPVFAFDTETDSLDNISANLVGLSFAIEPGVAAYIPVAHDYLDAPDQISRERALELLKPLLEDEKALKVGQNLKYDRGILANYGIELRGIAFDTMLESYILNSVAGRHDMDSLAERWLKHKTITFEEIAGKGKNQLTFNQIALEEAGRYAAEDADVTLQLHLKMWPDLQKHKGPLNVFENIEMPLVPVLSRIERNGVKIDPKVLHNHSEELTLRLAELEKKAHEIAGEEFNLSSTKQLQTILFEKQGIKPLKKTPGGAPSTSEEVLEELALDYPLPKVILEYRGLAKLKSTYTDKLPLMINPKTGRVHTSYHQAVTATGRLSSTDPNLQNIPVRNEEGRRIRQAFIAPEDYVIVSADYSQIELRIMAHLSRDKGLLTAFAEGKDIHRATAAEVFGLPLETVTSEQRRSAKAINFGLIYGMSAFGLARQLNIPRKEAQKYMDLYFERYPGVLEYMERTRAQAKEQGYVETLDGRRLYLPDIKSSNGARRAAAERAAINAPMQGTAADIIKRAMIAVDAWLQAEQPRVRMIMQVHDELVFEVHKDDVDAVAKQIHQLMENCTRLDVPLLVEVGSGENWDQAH

T1 sequence (O39930 whole entry): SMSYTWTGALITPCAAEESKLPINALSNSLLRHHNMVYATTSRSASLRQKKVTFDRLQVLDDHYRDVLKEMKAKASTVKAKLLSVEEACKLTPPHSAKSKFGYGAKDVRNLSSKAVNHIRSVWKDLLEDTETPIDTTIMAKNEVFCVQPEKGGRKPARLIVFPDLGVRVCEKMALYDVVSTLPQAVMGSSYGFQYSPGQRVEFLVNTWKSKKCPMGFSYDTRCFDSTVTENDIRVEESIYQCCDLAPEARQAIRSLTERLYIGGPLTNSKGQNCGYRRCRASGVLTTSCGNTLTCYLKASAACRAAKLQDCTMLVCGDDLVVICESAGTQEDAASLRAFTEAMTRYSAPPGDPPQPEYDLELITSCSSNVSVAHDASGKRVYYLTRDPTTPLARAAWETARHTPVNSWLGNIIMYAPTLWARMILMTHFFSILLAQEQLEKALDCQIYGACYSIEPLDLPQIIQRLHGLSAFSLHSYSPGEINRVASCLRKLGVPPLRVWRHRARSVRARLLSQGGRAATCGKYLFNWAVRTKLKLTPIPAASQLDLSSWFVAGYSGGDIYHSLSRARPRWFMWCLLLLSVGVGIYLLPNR

Turning to `COc1nc(-c2cccc(O)c2)nc(C(=O)O)c1O`, the IC50 in experiment [1] and in experiment [2] was greater than 50 µM in each case.
`O=C(O)c1nc(-c2ccccc2)nc(O)c1O`: the Activity in the experiment filed under Rattus norvegicus [3] and in the experiment listed under Rattus norvegicus [6] was less than 2 pmol/mg each time. Also, the IC50 – broadly, the point on the concentration scale where inhibition reaches its midpoint – was greater than 50 µM in experiment [4], 2.3 µM in experiment [1], greater than 100 µM in experiment [5] and greater than 100 µM against DNA polymerase I.
`O=C(O)c1nc(-c2cccc(O)c2)nc(O)c1O`: the IC50 was greater than 50 µM in experiment [4]; 0.6 µM in experiment [1]; greater than 100 µM in experiment [5]; 5.8 µM in experiment [2]; greater than 100 µM against DNA polymerase I.
On to `O=c1[nH]c(-c2cccc(O)c2)ncc1O`, for which the IC50 in experiment [1] and in experiment [2] was greater than 50 µM each time.
For the compound `O=C(O)C(=O)/C=C(\O)c1ccccc1`, the Activity in the experiment filed under Rattus norvegicus [3] and in the experiment listed under Rattus norvegicus [6] was greater than 400 pmol/mg throughout.
`Cn1c(-c2cccc(O)c2)nc(C(=O)O)c(O)c1=O`: the IC50 in experiment [1] was found to be 1 µM; in experiment [2] it was 6 µM.
Consider `COc1c(C(=O)O)nc(-c2ccc(Cl)cc2)[nH]c1=O`, for which the IC50 in experiment [1] and in experiment [2] was greater than 50 µM each time.
As for `O=C(O)c1nc(-c2ccc(Cl)cc2)[nH]c(=O)c1O`, the IC50 is greater than 50 µM in experiment [4]; 1.4 µM in experiment [1]; 23 µM in experiment [5]; 29 µM in experiment [2]; greater than 100 µM at DNA polymerase I.
For `O=C(O)c1nc(-c2cccc(OCc3ccccc3)c2)[nH]c(=O)c1O` the same measures were greater than 50 µM, 1 µM, greater than 100 µM, 15 µM and greater than 100 µM.
Regarding `COC(=O)c1nc(-c2ccc(Cl)cc2)[nH]c(=O)c1O`, the IC50 in experiment [1] is 30 µM; in experiment [2] it was greater than 100 µM.
